# ChEMBL document CHEMBL1123812, “Pyrroloisoquinoline antidepressants. 2. In-depth exploration of structure-activity relationships” (J Med Chem, 1987)
# Calls of active or inactive are those of the source.
# Legend:
# [1] = species: Rattus norvegicus; assay: Ability to inhibit the uptake of tritiated norepinephrine (NE) at 0.1 uM concentration; format: functional
# Summary of the method: (§1)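 Male Wistar rat brain synaptosomes (P2 fraction): hypothalamus for NE, striatum for DA, cerebral cortex for 5-HT. Buffer is Tris- or HEPES-buffered salt medium with glucose, ascorbate and nialamide, pH 7.4 at 37 °C. Preincubated 10 min at 37 °C with compound. Uptake started with [3H]NE 100–300 nM, [3H]DA 50–300 nM or [3H]5-HT 100–200 nM, incubated 3 min (DA) or 6–10 min (NE, 5-HT). Blanks held on ice. Filtered, counted by scintillation.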
# [2] = species: Mus musculus; assay: Antagonism of tetrabenazine (TBZ)-induced depression measured in mice by motor activity; format: functional
# Summary of the method: (§2)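 Nonfasted male Swiss Webster mice, 18–24 g, ten per dose level and in saline controls. Test compound given ip 30 min before tetrabenazine 32 mg/kg ip; dose expressed as free base. Motor activity and ptosis scored. Control response ≤90% corrected by Abbott's formula.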
# [3] = molecular target: Sodium-dependent dopamine transporter (Rattus norvegicus) (UniProt P23977); assay: Inhibition of tritiated dopamine (DA) uptake at 0.1 uM concentration; format: functional; summary of the method: as §1
# Chain of Sodium-dependent dopamine transporter (Rattus norvegicus) (P23977 whole entry): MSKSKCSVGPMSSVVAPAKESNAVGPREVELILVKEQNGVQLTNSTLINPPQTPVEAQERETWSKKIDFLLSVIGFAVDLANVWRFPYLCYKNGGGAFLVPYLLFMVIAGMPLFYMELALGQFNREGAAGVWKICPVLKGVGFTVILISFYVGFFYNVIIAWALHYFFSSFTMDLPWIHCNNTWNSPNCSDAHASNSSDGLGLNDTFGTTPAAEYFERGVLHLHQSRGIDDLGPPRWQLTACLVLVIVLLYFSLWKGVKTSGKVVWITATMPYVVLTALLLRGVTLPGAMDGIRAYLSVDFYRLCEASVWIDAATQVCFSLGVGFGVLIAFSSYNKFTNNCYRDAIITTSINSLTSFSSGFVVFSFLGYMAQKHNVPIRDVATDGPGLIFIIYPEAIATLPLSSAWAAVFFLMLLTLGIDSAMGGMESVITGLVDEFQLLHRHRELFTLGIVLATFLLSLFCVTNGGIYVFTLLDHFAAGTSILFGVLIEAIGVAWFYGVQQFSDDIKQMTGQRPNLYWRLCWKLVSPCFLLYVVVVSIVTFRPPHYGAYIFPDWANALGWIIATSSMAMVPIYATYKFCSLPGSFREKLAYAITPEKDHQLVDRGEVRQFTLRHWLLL
# [4] = molecular target: Sodium-dependent serotonin transporter (Rattus norvegicus) (UniProt P31652); assay: Inhibition of tritiated serotonin(5-HT) uptake at 0.1 uM concentration; format: functional; summary of the method: as §1
# Chain of Sodium-dependent serotonin transporter (Rattus norvegicus) (P31652 whole entry): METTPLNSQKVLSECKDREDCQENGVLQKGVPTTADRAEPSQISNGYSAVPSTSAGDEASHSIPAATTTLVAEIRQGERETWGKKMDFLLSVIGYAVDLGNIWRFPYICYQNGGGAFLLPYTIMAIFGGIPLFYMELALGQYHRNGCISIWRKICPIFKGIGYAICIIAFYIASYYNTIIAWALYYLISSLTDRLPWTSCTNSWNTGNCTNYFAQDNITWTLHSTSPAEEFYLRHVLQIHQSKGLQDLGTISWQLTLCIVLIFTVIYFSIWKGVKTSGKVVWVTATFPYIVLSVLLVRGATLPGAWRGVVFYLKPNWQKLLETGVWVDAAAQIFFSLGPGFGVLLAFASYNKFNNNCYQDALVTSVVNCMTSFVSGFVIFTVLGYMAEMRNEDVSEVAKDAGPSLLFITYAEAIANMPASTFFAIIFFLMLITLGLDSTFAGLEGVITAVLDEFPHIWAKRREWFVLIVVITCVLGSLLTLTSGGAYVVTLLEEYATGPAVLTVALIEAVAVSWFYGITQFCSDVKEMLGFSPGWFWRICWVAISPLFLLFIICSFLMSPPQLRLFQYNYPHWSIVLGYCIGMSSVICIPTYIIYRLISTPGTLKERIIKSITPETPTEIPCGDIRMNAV
# [5] = species: Mus musculus; assay: Gross behavioral effects ascertained in mice; W indicates weak stimulant or depressant activity of little significance.; format: functional, organism-based
# Summary of the method: (§3)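 Male Swiss Webster mice, 18–24 g, three per dose, given ip doses of 1, 3, 10, 30, 100 and 300 mg/kg. Observed for gross behavior and held for 4 days. Scored as weak (W), stimulant (S), depressant (D) or convulsant (C).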
# [6] = species: Mus musculus; assay: Antagonism of tetrabenazine (TBZ)-induced depression in mice measured for ptosis; format: functional; summary of the method: as §2
# [7] = molecular target: Sodium-dependent serotonin transporter (Rattus norvegicus) (UniProt P31652); assay: Ability to inhibit the uptake of [3H]- serotonin(5-HT) 0.1 uM concentration at rat brain synaptosomes; format: functional, subcellular; summary of the method: as §1
# [8] = molecular target: Sodium-dependent dopamine transporter (Rattus norvegicus) (UniProt P23977); assay: Ability to inhibit the uptake of [3H]dopamine (DA) 0.1 uM concentration at rat brain synaptosomes; format: functional, subcellular; summary of the method: as §1
# [9] = molecular target: Norepinephrine transporter (Rattus norvegicus) (UniProt Q9WTR4); assay: Ability to inhibit the uptake of [3H]norepinephrine (NE) 0.1 uM concentration at rat brain synaptosomes; format: functional, subcellular; summary of the method: as §1
# Chain of Norepinephrine transporter (Rattus norvegicus) (Q9WTR4 as listed by the source): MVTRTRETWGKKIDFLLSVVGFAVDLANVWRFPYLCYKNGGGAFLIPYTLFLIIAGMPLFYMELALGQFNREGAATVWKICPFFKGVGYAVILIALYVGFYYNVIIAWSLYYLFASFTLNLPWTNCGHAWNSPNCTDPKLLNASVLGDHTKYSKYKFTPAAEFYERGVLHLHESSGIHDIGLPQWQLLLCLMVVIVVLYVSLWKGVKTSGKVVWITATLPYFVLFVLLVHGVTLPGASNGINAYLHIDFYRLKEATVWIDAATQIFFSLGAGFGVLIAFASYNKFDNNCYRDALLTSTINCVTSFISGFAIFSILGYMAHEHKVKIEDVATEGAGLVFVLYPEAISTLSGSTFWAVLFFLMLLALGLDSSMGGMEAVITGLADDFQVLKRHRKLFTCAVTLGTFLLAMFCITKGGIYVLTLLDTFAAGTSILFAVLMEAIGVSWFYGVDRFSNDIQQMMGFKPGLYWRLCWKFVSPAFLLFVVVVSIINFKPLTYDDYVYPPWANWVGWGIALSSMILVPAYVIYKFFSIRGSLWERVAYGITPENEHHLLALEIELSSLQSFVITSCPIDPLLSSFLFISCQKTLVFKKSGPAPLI
# [10] = molecular target: D(2) dopamine receptor (Rattus norvegicus) (UniProt P61169); assay: Binding affinity towards dopamine receptor D2 at 1.0 uM concentration
# Chain of D(2) dopamine receptor (Rattus norvegicus) (P61169 whole entry): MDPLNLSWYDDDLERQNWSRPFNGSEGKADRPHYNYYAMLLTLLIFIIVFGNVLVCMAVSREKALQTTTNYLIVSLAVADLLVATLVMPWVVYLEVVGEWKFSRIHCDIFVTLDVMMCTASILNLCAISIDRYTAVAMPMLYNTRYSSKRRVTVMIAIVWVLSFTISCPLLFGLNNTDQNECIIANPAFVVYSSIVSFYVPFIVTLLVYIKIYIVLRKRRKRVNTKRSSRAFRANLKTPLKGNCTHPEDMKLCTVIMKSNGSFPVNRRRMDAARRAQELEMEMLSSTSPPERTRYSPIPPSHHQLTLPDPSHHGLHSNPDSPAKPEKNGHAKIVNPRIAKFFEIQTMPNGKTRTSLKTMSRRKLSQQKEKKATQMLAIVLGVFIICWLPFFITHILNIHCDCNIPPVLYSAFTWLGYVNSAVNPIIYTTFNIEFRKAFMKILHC
# Summary of the method: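 Rat brain crude synaptic membranes in 20 mM NaHEPES pH 7.5. Ligands: α1 cortex […] 0.4 nM, nonspecific with (-)-NE 100 μM, 30 min at 25 °C. […] D2 striatum [3H]spiperone 0.05 nM with (+)-butaclamol 1 μM, 45 min at 37 °C. S1 cortex [3H]5-HT 1 nM plus glutathione and MgCl2, with 5-HT 10 μM, 20 min at 37 °C. […] Samples filtered on GF/B and counted.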
# [11] = species: Mus musculus; assay: Gross behavioral effects ascertained in mice; S indicates significant stimulant properties.; format: functional, organism-based; summary of the method: as §3
# [12] = molecular target: Sodium-dependent dopamine transporter (Rattus norvegicus, UniProt P23977); assay: Inhibition of the uptake of tritiated dopamine (DA) in rat synaptosomes; format: subcellular, Brain
# Chain of Sodium-dependent dopamine transporter (P23977 whole entry): as the sequence (P23977 whole entry) above
# [13] = molecular target: Norepinephrine transporter (Rattus norvegicus, UniProt Q9WTR4); assay: Inhibition of uptake of tritiated norepinephrine (NE) in rat synaptosomes; format: subcellular, Brain
# Chain of Norepinephrine transporter (Q9WTR4 whole entry): as the sequence (Q9WTR4 as listed by the source) above
# [14] = molecular target: T1, Adrenergic receptor alpha-1 (Rattus norvegicus, UniProt P15823+P23944+P43140); assay: Binding affinity towards alpha-1 adrenergic receptor; format: protein assay
# T1 sequence (P15823 whole entry): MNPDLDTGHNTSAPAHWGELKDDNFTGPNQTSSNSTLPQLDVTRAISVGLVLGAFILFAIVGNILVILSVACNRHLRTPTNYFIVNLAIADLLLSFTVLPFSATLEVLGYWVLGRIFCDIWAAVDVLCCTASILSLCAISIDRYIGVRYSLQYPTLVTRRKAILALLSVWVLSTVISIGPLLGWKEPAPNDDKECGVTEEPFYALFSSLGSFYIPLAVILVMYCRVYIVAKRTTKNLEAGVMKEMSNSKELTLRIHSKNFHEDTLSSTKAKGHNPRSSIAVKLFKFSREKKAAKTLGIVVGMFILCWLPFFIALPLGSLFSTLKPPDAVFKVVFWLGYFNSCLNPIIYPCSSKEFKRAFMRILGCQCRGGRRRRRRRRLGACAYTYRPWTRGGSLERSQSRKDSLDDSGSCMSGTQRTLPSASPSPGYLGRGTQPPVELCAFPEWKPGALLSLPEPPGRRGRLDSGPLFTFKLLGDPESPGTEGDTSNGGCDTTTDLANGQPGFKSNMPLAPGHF
# T1 sequence (P23944 whole entry): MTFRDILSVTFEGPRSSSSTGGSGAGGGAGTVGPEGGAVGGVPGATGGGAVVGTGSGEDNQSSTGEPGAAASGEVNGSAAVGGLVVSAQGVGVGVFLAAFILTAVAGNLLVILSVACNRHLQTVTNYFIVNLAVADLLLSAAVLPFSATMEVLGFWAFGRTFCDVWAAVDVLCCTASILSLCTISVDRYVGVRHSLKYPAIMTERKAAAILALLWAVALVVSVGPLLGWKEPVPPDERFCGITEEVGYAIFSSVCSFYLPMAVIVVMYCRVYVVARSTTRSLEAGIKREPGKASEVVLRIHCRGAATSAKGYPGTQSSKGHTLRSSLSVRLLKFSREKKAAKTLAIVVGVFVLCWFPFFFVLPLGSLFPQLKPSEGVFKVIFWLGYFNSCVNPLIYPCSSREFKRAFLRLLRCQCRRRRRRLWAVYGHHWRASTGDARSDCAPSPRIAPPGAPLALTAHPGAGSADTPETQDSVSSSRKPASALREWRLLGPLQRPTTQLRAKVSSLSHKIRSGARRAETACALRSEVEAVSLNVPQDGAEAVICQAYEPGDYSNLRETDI
# T1 sequence (P43140 whole entry): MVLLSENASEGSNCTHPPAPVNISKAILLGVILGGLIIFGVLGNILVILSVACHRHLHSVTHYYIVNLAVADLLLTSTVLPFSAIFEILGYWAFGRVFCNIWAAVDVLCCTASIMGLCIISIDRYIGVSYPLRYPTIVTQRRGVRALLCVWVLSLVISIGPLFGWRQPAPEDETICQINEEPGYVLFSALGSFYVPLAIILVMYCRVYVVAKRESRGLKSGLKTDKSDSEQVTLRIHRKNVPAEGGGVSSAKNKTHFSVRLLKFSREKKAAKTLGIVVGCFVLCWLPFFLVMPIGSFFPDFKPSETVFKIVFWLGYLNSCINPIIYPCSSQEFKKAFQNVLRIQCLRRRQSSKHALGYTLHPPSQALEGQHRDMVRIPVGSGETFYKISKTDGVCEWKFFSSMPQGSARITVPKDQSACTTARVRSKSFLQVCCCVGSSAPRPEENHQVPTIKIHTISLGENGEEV
# [15] = system: Mus musculus; assay: Ability to antagonise intraperitoneal dose; inactive (<10% antagonism) at 30 mg/kg is represented as I-30.; format: functional, organism-based; set-up: dose 30 mg/kg; summary of the method: as §2
inhibition [3] [%],Ki [12] [nM],Ki [13] [nM],Compound,"ED50 ([2]; Mus musculus, read-out: ED50) [mg/kg]","ED50 ([6]; Mus musculus, read-out: ED50) [mg/kg]",further results
,,,N#Cc1ccccc1[C@@H]1CN2CCC[C@@H]2c2ccccc21,> 3,> 3,inhibition [7]: 6%; inhibition [8]: 33%; inhibition [9]: 71%
,,,Br.CCCCc1ccc([C@@H]2CN3CCC[C@H]3c3ccccc32)cc1,> 30,,inhibition [7]: 3%; inhibition [8]: 5%; behavior [5]: Weak; inhibition [9]: 13%
45,,,Clc1cccc2c1[C@H]1CCCN1C[C@H]2c1ccccc1,,,Inhibition [1]: 4%; inhibition [4]: 22%
7,,,FC(F)(F)c1ccc([C@@H]2CN3CCC[C@H]3c3ccccc32)cc1,,,inhibition [7]: 15%; inhibition [9]: -1%
,15,53.7,COc1cc2c(cc1OC)[C@H]1CCCN1C[C@H]2c1ccccc1,15.1,3.8,inhibition [10]: 6%; behavior [11]: Stimulant
,44.8,15.1,Br.Oc1cccc([C@@H]2CN3CCC[C@H]3c3ccccc32)c1,> 30,3.1,behavior [11]: Stimulant
,1340,,c1ccc([C@@H]2CN3CCC[C@@H]3c3ccccc32)cc1 (stereo in doubt; (-)-7b),,,ED50 [2]: >30 mg/kg; Ki [14]: 262 nM; ED50 [6]: 8.3 mg/kg
35,,16.1,Br.COc1cccc([C@@H]2CN3CCC[C@H]3c3ccccc32)c1,> 60,> 60,behavior [5]: Weak
-3,,,COc1ccccc1[C@@H]1CN2CCC[C@H]2c2ccccc21,,,Inhibition [1]: 65%; inhibition [4]: -2%
43,,,Fc1ccc([C@@H]2CN3CCC[C@H]3c3ccccc32)cc1,> 60,> 10,Inhibition [1]: 61%; inhibition [4]: 3%; behavior [5]: Weak
,,,C[C@H]1[C@H](c2ccccc2)c2ccccc2[C@@H]2CCCN21,~30,3.3,inhibition [7]: 15%; inhibition [8]: 17%; behavior [5]: Weak; inhibition [9]: 62%
,0.86,0.2,Br.Nc1ccc([C@@H]2CN3CCC[C@@H]3c3ccccc32)cc1,~0.02,~0.01,behavior [11]: Significant stimulant
6,,,Br.Clc1cccc2c1[C@H](c1ccccc1)CN1CCC[C@@H]21,> 3,> 3,Inhibition [1]: 3%; inhibition [4]: 0%
,4.4,,c1ccc([C@@H]2CN3CCC[C@@H]3c3ccccc32)cc1 (stereo in doubt; (+)-7b),,,ED50 [2]: 0.59 mg/kg; Ki [14]: 83 nM; ED50 [6]: 0.05 mg/kg
0,,,Br.Fc1c(F)c(F)c([C@@H]2CN3CCC[C@H]3c3ccccc32)c(F)c1F,,,Inhibition [1]: 12%; inhibition [4]: 4%
,10.1,0.85,Br.Oc1cccc([C@@H]2CN3CCC[C@@H]3c3ccccc32)c1,> 10,0.11,behavior [11]: Significant stimulant
,,,C#Cc1ccc([C@@H]2CN3CCC[C@@H]3c3ccccc32)cc1,~0.5,~0.5,behavior [11]: Significant stimulant
,,,Br.FC(F)(F)c1ccccc1[C@@H]1CN2CCC[C@@H]2c2ccccc21,> 3,> 3,inhibition [7]: 2%; inhibition [8]: 14%; inhibition [9]: 42%
19,,,Br.c1ccc([C@@H]2CN3CCCCC[C@H]3c3ccccc32)cc1,~40,~40,inhibition [7]: 6%; behavior [5]: Weak; inhibition [9]: 13%
26,,,Br.Oc1ccc([C@@H]2CN3CCC[C@H]3c3ccccc32)cc1,,2,Inhibition [1]: 78%; inhibition [10]: 59%; ED50 [15]: inactive; behavior [5]: Partial stimulant
,7690,2570,FC(F)(F)c1cccc([C@@H]2CN3CCC[C@@H]3c3ccccc32)c1 (stereo in doubt; (-)-37b),,,Ki [14]: 30 nM
,7.4,1.25,Br.C[C@]1(c2ccccc2)CN2CCC[C@H]2c2ccccc21,27.2,0.44,behavior [11]: Significant stimulant
,,,Cc1ccccc1[C@@H]1CN2CCC[C@H]2c2ccccc21,,,inhibition [7]: -6%; inhibition [8]: -1%; inhibition [9]: 12%
14,,,Br.Fc1c(F)c(F)c([C@@H]2CN3CCC[C@@H]3c3ccccc32)c(F)c1F,,,Inhibition [1]: 42%; inhibition [4]: 2%

Compound,inhibition [3] [%],Ki [12] [nM],Ki [13] [nM],"ED50 ([2]; Mus musculus, read-out: ED50) [mg/kg]","ED50 ([6]; Mus musculus, read-out: ED50) [mg/kg]",further results
COc1cccc2c1[C@H](c1ccccc1)CN1CCC[C@@H]21,0,,,20.7,13.9,Inhibition [1]: 5%; inhibition [4]: 31%; behavior [5]: Weak
Br.c1ccc([C@H]2CN3CCC[C@H]3c3ccsc32)cc1,,5.2,1.4,5,0.79,behavior [11]: Significant stimulant
Br.c1ccc([C@H]2CN3CCC[C@H]3c3[nH]c4ccccc4c32)cc1,,2.9,2.3,1.07,0.3,behavior [11]: Significant stimulant
Clc1cccc([C@@H]2CN3CCC[C@H]3c3ccccc32)c1,67,,100,,,inhibition [4]: 11%
